ChEMBL document CHEMBL1148199, “Synthesis, conformational analysis, and cytotoxicity of new analogues of the natural cyclodepsipeptide jaspamide” (J Nat Prod, 2004)
In brackets after ≈: the same amount, converted by molar mass. Activity calls are given as the source filed them. The calls are words filed in the database; no cut-off is given here.

What was measured:
[1] = tested on: MCF7; experiment: Antiproliferative activity against human MCF7 cells after 48 hrs by SRB assay; details: MCF7, 48 h
[2] = tested on: T-24; experiment: Antiproliferative activity against human T24 cells after 48 hrs by SRB assay; format: functional, cell-based; details: T-24, 48 h
Summary of the method: (§1)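 Human cell lines (T24 bladder carcinoma, MCF-7, NCI/ADR) kept in RPMI-1640 with 10% FBS and 50 μg/mL gentamycin at 37 °C, 5% CO2. Plated at ~15% confluency and left 24 h to attach. Treated in triplicate with varying concentrations for 48 h. Survival measured by sulforhodamine B binding as % of control cultures. IC50 is the concentration giving 50% inhibition of proliferation.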

[3] = tested on: A10; experiment: Effect on cell morphology in rat A10 cells assessed microtubule depolymerization by immunofluorescence assay; format: functional, cell-based
Summary of the method: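 Near-confluent A-10 cells on glass coverslips treated with compounds at micromolar amounts for 24 h. Microtubules immunostained with monoclonal anti-β-tubulin followed by fluorescein-conjugated anti-mouse IgG and examined for changes in the microtubule network.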

[4] = tested on: A10; experiment: Antiproliferative activity against rat A10 cells after 48 hrs by SRB assay; format: cell-based; details: A10, 48 h
Summary of the method: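 A-10 rat aortic smooth muscle cells kept in α-MEM with 10% FBS and 50 μg/mL gentamycin at 37 °C, 5% CO2. Seeded at ~15% confluency, 24 h recovery, then triplicate 48 h exposure to a concentration series. SRB binding read against control cultures. IC50 is the concentration causing 50% inhibition of proliferation.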

[5] = Antiproliferative activity against multidrug-resistant human NCI/ADR cells expressing p-glycoprotein after 48 hrs by SRB assay; format: functional, cell-based; details: NCI/ADR-RES
Summary of the method: as §1

[6] = tested on: A10; experiment: Effect on cell morphology in rat A10 cells assessed as microfilaments depolymerization by immunofluorescence assay; format: functional, cell-based
Summary of the method: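 A-10 rat smooth muscle cells grown to near-confluency on glass coverslips and exposed to compounds at micromolar amounts for 24 h. Jaspamide served as positive control. Microfilaments stained with monoclonal anti-β-actin, then fluorescein-conjugated anti-mouse IgG. Read-out: actin aggregation and cellular aberrations such as binucleated cells.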

[7] = tested on: A10; experiment: Effect on cell morphology in rat A10 cells assessed as actin aggregation at 0.85 nM by immunofluorescence assay; format: functional, cell-based
Summary of the method: (§2)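 A-10 rat aortic smooth muscle cells were grown to near-confluency on glass coverslips and treated for 24 h. Microfilaments were stained with monoclonal anti-β-actin followed by fluorescein-conjugated anti-mouse IgG. Actin aggregation was scored by immunofluorescence microscopy. Microtubules were stained in parallel samples with anti-β-tubulin and the same secondary antibody.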

[8] = tested on: A10; experiment: Effect on cell morphology in rat A10 cells assessed as actin aggregation at 23 nM by immunofluorescence assay; format: functional, cell-based
Summary of the method: as §2

| Compound | IC50 [1] | IC50 [2] | Activity [3] | IC50 [4] | IC50 [5] | Activity [6] | Activity [7] | Activity [8] |
| --- | --- | --- | --- | --- | --- | --- | --- | --- |
| CC(C)[C@@H]1NC(=O)[C@@H](Cc2c[nH]c3ccccc23)NC(=O)[C@H](C)NC(=O)CCNC(=O)CCCCNC1=O | 3 µg/mL (≈ 5.7 µM) | 19 µg/mL (≈ 36.1 µM) | inactive | 4.3 µg/mL (≈ 8.17 µM) | 24 µg/mL (≈ 45.6 µM) | inactive | – | – |
| CC(C)[C@@H]1NC(=O)[C@@H](Cc2c[nH]c3ccccc23)NC(=O)[C@H](C)NC(=O)CCCCCNC1=O | 1.8 µg/mL (≈ 3.83 µM) | 10.3 µg/mL (≈ 21.9 µM) | inactive | 2 µg/mL (≈ 4.26 µM) | 12.5 µg/mL (≈ 26.6 µM) | inactive | – | – |
| CC(C)[C@@H]1NC(=O)[C@@H](Cc2c[nH]c3ccccc23)NC(=O)[C@H](C)NC(=O)CCCCCCCNC1=O | > 100 µg/mL | > 100 µg/mL | inactive | > 100 µg/mL | > 100 µg/mL | inactive | – | – |
| C/C1=C\[C@H](C)C[C@H](C)OC(=O)C[C@H](c2ccc(O)cc2)NC(=O)[C@@H](Cc2c(Br)[nH]c3ccccc23)N(C)C(=O)[C@H](C)NC(=O)[C@@H](C)C1 | – | – | – | – | – | – | Active | Active |
